Sampled rows, rich in hits. Any-hit rate of the full collection: about 9.2%.
HCT116 PTEN-null = growth suppressors of cells with PTEN tumor suppressor deletion | HCT116 PTEN-null viability, CellTiter-Glo, 60 h; hits give low values | 1.2% of 140,000 active | viability, % at 10 µM | AID 827;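 active = viability at or below a set limit, 4 SD under the median of all tested compounds, cut at about 3.7% in these data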;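 also: PTEN knockout HCT116 line with beta catenin targeted HCT116 as companion control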
Autophagy mod = modulators of autophagy | MEF GFP-LC3 puncta imaging; test concentration mostly 10 µM | calls only at 10 µM (by protocol) | 0.98% of 190,000 active | AID 463193;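 active = percentage of spot-positive cells more than 3 SD above its plate mean, without a fluorescence outlier flag or 80% toxicity; inconclusive = no clear call, values can overlap the other calls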
Dynein transport = dynein cargo transport inhibition. 0.47% of 220,000 active. z-score, hits read low. 3617.4 mouse cells, GR-EGFP nuclear translocation imaging; test concentration mostly 20 µM; stimulated with dexamethasone, 1 µM; hits give low values;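 active = plate z-score of nuclear minus cytoplasmic receptor signal below a set negative limit, without overly bright fluorescence or cell loss, cut at about -3.5 in these data, passing the limit was not always enough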;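 also: z-score of nuclear minus cytoplasmic ring GR-EGFP intensity difference per well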
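Schedule: 48 h induction, then 1 h compound, then 30 min agonist, 37 °C. Buffer or medium: tetracycline-free induction medium containing charcoal-stripped FBS. Reagent: 1.0 µM final dexamethasone stimulus. Evaluation: nuclear versus cytoplasmic GR-EGFP signal, averaged per well. Signal: high-content fluorescence imaging after fixation.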
bCat KO growth = beta-catenin-lacking colon tumor cell growth suppression; HCT116 beta-catenin knockout viability, CellTiter-Glo, 60 h; hits give low values; viability, % at 10 µM; 1.5% of 140,000 active; AID 818;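 active = viability at or under a set limit, the compound median less 4 SD, cut at about 6% in these data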
Lmaj promast = Leishmania major promastigote growth inhibition | Leishmania major promastigotes, resazurin fluorescence viability | inhibition, % at 10 µM | 9% of 200,000 active; in the data active = inhibition above about 50%;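 also: promastigotes grown with compound for 44 hours at 28 °C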
L major 1uM = blocks Leishmania major promastigote growth at 1 uM, repeat screen; shares compounds with Lmaj promast; L. major promastigote growth, resazurin fluorescence, 48 h; inhibition, % at 1 µM; 13% of 1,100 active;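 active = inhibition above about 50% in both repeat tests, limit read from the data; inconclusive = one repeat under the set limit, the other over it; inactive = both repeats under the set limit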
Of the large screens only hits and unclear results are named; the others gave an inactive call (follow-up assays come after a bar, where shown).

N#CCC(=O)Nc1ccc(C(F)(F)F)cc1N1CCOCC1	none (no result: HCT116 PTEN-null, bCat KO growth)
Nc1nn(S(=O)(=O)c2ccccc2)cc1-c1ccc([N+](=O)[O-])cc1	Lmaj promast 99 | L major 1uM inactive
CC(=O)NCCCc1nc2ccccc2n1Cc1cc(C)ccc1C	none (no result: HCT116 PTEN-null, bCat KO growth)
Nc1cccc2nc3ccccc3cc12	HCT116 PTEN-null 3.2, Autophagy mod active, bCat KO growth 4.0, Lmaj promast 101 | L major 1uM 79
CC1(C)Cc2ccccc2C(NNC(=O)c2ccccn2)=N1	Lmaj promast 98 | L major 1uM inactive
CC(C)=N/N=C(\c1cccc([N+](=O)[O-])c1)C12CN3CN(CN(C3)C1)C2	Lmaj promast 51 | L major 1uM inactive
Cc1nn(Cc2ccccc2)c(Cl)c1C(=O)OCC#N	none (no result: HCT116 PTEN-null, bCat KO growth)
Cc1ccc(NC(=S)NC(=O)/C=C/c2ccco2)c(O)c1	none (no result: HCT116 PTEN-null, bCat KO growth)
CCOC(=O)c1ccc(N2C(=O)CC(C(=O)OC)=C2C)cc1	Lmaj promast 86 | L major 1uM inactive
COC(=O)c1cnc(N2CCOCC2)nc1C(F)(F)F	none (no result: HCT116 PTEN-null, Autophagy mod, bCat KO growth, Lmaj promast)
COc1ccc(/C=N/NC(=O)CNS(=O)(=O)c2ccc(C)cc2)cc1	none (no result: HCT116 PTEN-null, bCat KO growth)
Oc1ccc(Cl)cc1C1=NCCNC(C(F)(F)C(F)F)=C1	Lmaj promast 76 | L major 1uM inactive
Cc1ccc(SCC(=O)Nc2ccc(N3CCN(C)CC3)c(F)c2)cc1	Lmaj promast 100 | L major 1uM inactive
O=C(NCC(c1cccnc1)N1CCOCC1)C1CCCCC1 (stereo not drawn)	none
CCN(CC(=O)Nc1ccc(NC(C)=O)cc1)C(=O)c1n[nH]c(=O)c2ccccc12	none (no result: HCT116 PTEN-null, bCat KO growth)
Fc1ccc(Sc2ccccc2CNC2=NCCN2)cc1	Lmaj promast 100 | L major 1uM inactive
CCn1c2ccccc2c2cc(/C(C)=N/O)ccc21	Lmaj promast 69 | L major 1uM inactive
N=C(N)SCc1cn(-c2ccccc2)nc1-c1ccc(Br)cc1	Lmaj promast 101 (no result: HCT116 PTEN-null, bCat KO growth) | L major 1uM 79
COc1ccccc1N1C(=O)C2CC(C)=C(C)CC2C1=O (stereo not drawn)	none
CCCc1nc2c(=O)n(C)c(=O)nc-2n(C)n1	Lmaj promast 101 (no result: HCT116 PTEN-null, bCat KO growth) | L major 1uM 94
O=C(Cc1ccccc1)Nc1cc(C(=O)c2ccccc2)ccc1N1CCOCC1	Lmaj promast 97 | L major 1uM inactive
Cc1cc(Nc2ncc(Cl)cc2Cl)n(-c2ccccc2C)n1	Lmaj promast 82 | L major 1uM inactive
COc1ccc(CN2CCNC(=O)C2CC(=O)N2CCCCO2)c(OC)c1 (stereo not drawn)	none (no result: HCT116 PTEN-null, bCat KO growth)
COc1ccc(N2C(=O)C3CCCN3C2c2ccc(F)cc2)cc1Cl (stereo not drawn)	none
COC(=O)c1cc2c(C)nn(-c3ccccc3)c2s1	none
CCN1CCN(c2cc(SC(C)C)nc(-c3ccc(OC)cc3)n2)CC1	Lmaj promast 100 | L major 1uM inactive
O=C(COc1ccc(S(=O)(=O)N2CCOCC2)cc1)Nc1ccccc1C(F)(F)F	none
COc1ccc(OC)c2[nH]c(=O)c(CCNC(=O)c3ccc(S(=O)(=O)N4CCCC4)cc3)cc12	Lmaj promast 67 | L major 1uM inactive
Cc1ccccc1Nc1cc2ccccc2c(=O)[nH]1	Lmaj promast 53 | L major 1uM inactive
O=C(CSc1nc2scc(-c3ccccc3)c2c(=O)[nH]1)NC1CCCCC1	Lmaj promast 55 (no result: HCT116 PTEN-null, bCat KO growth) | L major 1uM inactive
COc1ccc2nc(-c3ccccc3)[nH]c2c1	Lmaj promast 69 | L major 1uM inactive
O=C(CSc1nc2ccccc2[nH]1)N1c2ccccc2Sc2ccccc21	none
N/C(=N\OC(=O)/C=C/c1ccccc1Cl)c1ccncc1	none (no result: HCT116 PTEN-null, bCat KO growth)
Cc1ncc([N+](=O)[O-])n1CCOC(=O)c1cc(Cl)cc(Cl)c1N	Lmaj promast 60 | L major 1uM inactive
CCC(=O)N/C(N)=N/c1nc(C)c2cc(OC)ccc2n1	none
COC(=O)c1ccc(-c2ccc(CNCC(O)c3ccccc3)o2)cc1 (stereo not drawn)	Lmaj promast 99 | L major 1uM 55
CCOC1(OCC)C(c2ccc(Cl)cc2)C(C#N)(C#N)C1(OCC)OCC (stereo not drawn)	Lmaj promast 100 | L major 1uM inactive
CCOC1(OCC)C(c2ccc(N)cc2)C(C#N)(C#N)C1(OCC)OCC (stereo not drawn)	Lmaj promast 63 (no result: HCT116 PTEN-null) | L major 1uM inactive
CC(C)CCn1c2ccccc2c2cc(CC(N)=O)ccc21	none (no result: HCT116 PTEN-null, Autophagy mod, bCat KO growth, Lmaj promast)
CCOC(=O)c1c(CSc2ccc(C)cc2)oc2ccc(O)cc12	none
CN1CCN(NC(=O)c2cn(-c3ccccc3)nc2-c2ccc(OC(F)F)cc2)CC1	none (no result: HCT116 PTEN-null, bCat KO growth)
O=C(COc1ccccc1F)NC1CCN(Cc2ccccc2)CC1	Lmaj promast 91 | L major 1uM 72
O=C(NNc1ccccc1)C(=O)NNS(=O)(=O)c1ccc([N+](=O)[O-])cc1	Lmaj promast 89 (no result: HCT116 PTEN-null, bCat KO growth) | L major 1uM inactive
Cc1ccc2c(c1)c1c(n2CC(O)Cn2c(C)nc3ccccc32)CCCC1 (stereo not drawn)	none
COc1ccc2nc(N3C(=O)/C(=C/c4ccccc4)NC3=S)sc2c1	Autophagy mod active, Lmaj promast 61 | L major 1uM inactive
c1ccc(-n2nnnc2-c2cnc(-c3cccnc3)nc2-c2cccs2)cc1	Lmaj promast 95 | L major 1uM inactive
Cn1c(-c2cccc(OCc3ccccc3)c2)nc2c1c(=O)[nH]c(=O)n2Cc1ccccc1	none
Cc1ccc([N+](=O)[O-])cc1-c1ccc(/C=N/NC(=O)c2cc3c(ccc4ccccc43)o2)o1	Lmaj promast 100 | L major 1uM inactive
Cc1cc(CNC(=S)Nc2cccc(Cl)c2Cl)nn1C	none (no result: HCT116 PTEN-null, bCat KO growth)
Cc1ccc(N(CC(O)CON=C2c3ccccc3-c3ccccc32)S(C)(=O)=O)cc1 (stereo not drawn)	Lmaj promast 100 | L major 1uM inconclusive
CC1=Nc2ccccc2N=C(NC(=O)CSc2nnnn2-c2ccccc2)C1c1ccccc1 (stereo not drawn)	Lmaj promast 99 | L major 1uM inactive
O=C(CCS(=O)(=O)Cc1ccccc1)N1CCN(c2ccc([N+](=O)[O-])cc2)CC1	none (no result: HCT116 PTEN-null, bCat KO growth)
COc1cc(-c2nnc(SCC(=O)c3ccccc3)o2)cc(OC)c1OC	none
CSC(=S)NCc1cccnc1	Lmaj promast 81 (no result: HCT116 PTEN-null, bCat KO growth) | L major 1uM inactive
CC(C)(C)NC(=O)C(c1ccsc1)N(CCc1ccccc1)C(=O)Cn1nnc2ccccc21 (stereo not drawn)	none
CCCn1c(=O)n(N)c2ccccc21	none
O=C(O)C1CC=CCC1C(=O)Nc1ccccc1 (stereo not drawn)	none
OC(CN1CCN(c2ccccc2)CC1)c1c[nH]c2ccccc12 (stereo not drawn)	none
CCN1C(=C(C#N)C#N)C=Cc2cc(C)ccc21	none (no result: HCT116 PTEN-null, bCat KO growth)
COc1ccc(/C=N/NC(=O)C(=O)/C=C2\NC3(CCCC3)Cc3ccccc32)cc1	none
O=C(c1c(F)cccc1F)N1CCC(n2nnc3cc(C(F)(F)F)ccc32)CC1	none (no result: HCT116 PTEN-null, bCat KO growth)
O=C(NCCc1c[nH]c2ccccc12)/C(=C\c1cccnc1)NC(=O)c1ccco1	Lmaj promast 61 | L major 1uM inactive
NC(=O)c1ncn([C@@H]2O[C@H](CO)[C@@H](O)[C@H]2O)c1O	none

Source: PubChem (several laboratories)
